{"source": "ChEMBL document CHEMBL4354800", "about": "“Amphiphilic nebramine-based hybrids Rescue legacy antibiotics from intrinsic resistance in multidrug-resistant Gram-negative bacilli” (Eur J Med Chem, 2019)", "key": {"[1]": {"test": "Toxicity in Galleria mellonella larvae assessed as tolerability by measuring larvae deaths at 75 mg/kg incubated for 96 hrs relative to control", "assay_type": "organism-based", "settings": "in vivo"}, "[2]": {"test": "Toxicity in Galleria mellonella larvae assessed as tolerability by measuring larvae deaths at 100 mg/kg incubated for 96 hrs relative to control", "assay_type": "organism-based", "settings": "in vivo"}, "Pseudomonas aeruginosa [3]": {"system": "Pseudomonas aeruginosa", "test": "Disruption of proton gradient in Pseudomonas aeruginosa PAO1 membrane assessed as inhibition of tetracycline uptake at 25 uM measured every 1 min for 30 mins by fluorescence based assay", "assay_type": "organism-based", "settings": "Bacterial membrane"}, "Pseudomonas aeruginosa [4]": {"system": "Pseudomonas aeruginosa", "test": "Antimicrobial activity against XDR Pseudomonas aeruginosa PA264 infected in Galleria mellonella larvae assessed as survival rate at 25 mg/kg administered 2 hrs post-inoculation measured after 24 hrs relative to control", "assay_type": "functional, organism-based"}, "Pseudomonas aeruginosa [5]": {"system": "Pseudomonas aeruginosa", "test": "Increase in tetracycline uptake in Pseudomonas aeruginosa PAO1 membrane at 25 uM measured every 1 min for 30 mins by fluorescence based assay", "assay_type": "organism-based", "settings": "Bacterial membrane", "method_in_brief": "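P. aeruginosa PAO1 was grown to OD600 0.6, washed, and resuspended in ¼ volume of 10 mM HEPES, pH 7.2. Cells received varying compound concentrations together with fixed tetracycline. Fluorescence (ex 405 nm, em 535 nm) was recorded every 1 min for 30 min at room temperature. Experiments were done in triplicate and averages reported.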"}}, "note": "Calls of active or inactive are those of the source. The calls are words filed in the database; no cut-off is given here."}
{"molecule": "COLISTIN [listing 1 of 2 here]", "values": [{"measurement": "Activity", "setting": "[1]", "result": 70, "unit": "%"}, {"measurement": "Activity", "setting": "[2]", "result": 90, "unit": "%"}]}
{"molecule": "N#CC(C#N)=NNc1cccc(Cl)c1", "values": [{"measurement": "inhibition", "setting": "Pseudomonas aeruginosa [3]", "result": "Active"}]}
{"molecule": "COLISTIN [listing 2 of 2 here]", "values": [{"measurement": "Survival", "setting": "Pseudomonas aeruginosa [4]", "result": 0, "unit": "%"}, {"measurement": "Activity", "setting": "Pseudomonas aeruginosa [5]", "result": "Active"}]}
